Measurements from different studies.
Compare with care: the assays were run in different laboratories.
CASP7: Caspase-7 (CASP7, Homo sapiens, UniProt P55210)
glgA: glgA (Escherichia coli, UniProt P0A6U8)

SMILES | target | assay | test system | conditions | measurement | result
O=C(Nc1cccnn1)N1CCN([C@@H]2CCOc3cc(C(F)(F)F)ccc32)CC1 | Alpha-2B adrenergic receptor (ADRA2B, Homo sapiens, UniProt P18089) | ligand displacement | – | 20 µM | inhibition | 45%
COc1ncccc1-c1cnn2ccc(N3CCN(C(=O)OC(C)C)CC3)nc12 | Mitogen-activated protein kinase kinase kinase 15 (MAP3K15, Homo sapiens, UniProt Q6ZN16) | binding, competition with immobilised ligand | – | 1 µM | remaining binding | 86%
CN(C)C(=O)COC(=O)Cc1ccc(OC(=O)c2ccc(NC(=N)N)cc2)cc1 | CASP7 | enzyme activity, inhibitor | – | 10 µM | inhibition | 0%
CSCC[C@H](NC(=O)[C@@H](NC(=O)[C@@H](N)Cc1ccc(O)cc1)C(C)C)C(=O)NCC(=O)N[C@@H](Cc1c[nH]cn1)C(=O)O | Melanocyte-stimulating hormone receptor (Mc1r, Mus musculus, UniProt Q01727) | cAMP, agonist | HEK293 | – | Emax | 60%
CCN(CC)CCCC[C@H](NC(=O)[C@H](CC(C)C)NC(=O)[C@H](C)NC(=O)[C@H](Cc1ccccc1)NC(=O)c1ccc(C(C)(C)C)cc1)C(=O)N[C@@H](CO)C(=O)OC | CREB-binding protein (CREBBP, Homo sapiens, UniProt Q92793) | thermal stability, DSF | – | 25 µM | ΔTm | 0.35 °C
C=CC(=O)N1CCC[C@@H](n2nc(-c3ccc(Oc4ccccc4)cc3)c3c(N)ncnc32)C1 | Dual specificity tyrosine-phosphorylation-regulated kinase 1B (DYRK1B, Homo sapiens, UniProt Q9Y463) | cell-free assay | – | 0.1 µM | remaining signal | 195%
OC[C@H]1NC[C@@H](O)[C@@H]1O | glgA | enzyme activity, inhibitor | – | 500 µM | activity vs control | 72%
C#Cc1n[nH]c2c(-c3cn(C(C)c4ccccn4)c(=O)[nH]c3=O)cc(F)cc12 (stereo not shown) | Phosphatidylinositol 4,5-bisphosphate 3-kinase catalytic subunit gamma isoform (PIK3CG, Homo sapiens, UniProt P48736) | enzyme activity, inhibitor | – | 1 µM | inhibition | 14.7%
Cc1nn(C)cc1-c1nc2c(N3CCN(Cc4ccc(Cl)cc4)CC3)c(Cl)cnc2[nH]1 | Dual specificity testis-specific protein kinase 1 (TESK1, Homo sapiens, UniProt Q15569) | binding, competition with immobilised ligand | – | 1 µM | remaining binding | 87%
CC(=O)N[C@@H](CC(=O)O)C(=O)N[C@@H](CC(N)=O)C(=O)N[C@@H](CC(C)C)C(=O)N[C@H](C=O)CC(=O)O | CASP7 | enzyme activity, inhibitor | – | 50 nM | inhibition | 43%
Nc1ncc(-c2nc(N3CCOCC3)nc(N3CCOCC3)n2)c(C(F)F)n1 | 5-hydroxytryptamine receptor 1B (Htr1b, Rattus norvegicus, UniProt P28564) | cell-free assay, radioligand | – | 10 µM | remaining signal | 115%
N=C(N)c1ccc2cc(OC(=O)c3ccc(N=C(N)N)cc3)ccc2c1 | Ubiquitin carboxyl-terminal hydrolase isozyme L3 (UCHL3, Homo sapiens, UniProt P15374) | enzyme activity, inhibitor | – | 10 µM | inhibition | 6%
Nc1ncnc2c1ncn2[C@@H]1O[C@H](COP(=O)(O)OP(=O)(O)O[C@H]2O[C@H](CO)[C@@H](O)[C@H](O)[C@H]2O)[C@@H](O)[C@H]1O | glgA | enzyme activity, substrate | – | – | Km | 420 µM
